High-throughput results deposited in PubChem by several laboratories.
Biofilm kill mix: mixture kills Candida albicans biofilm cells | C. albicans biofilm persisters + clotrimazole, fluorescence viability; primary screen in compound mixtures of four per well | inhibition, % at 7.6 µM | actives 0.02% (n = 120,000) | AID 1242;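 active = inhibition above 30.3% in the primary screen of four-compound pools, then above 30% when the compound was retested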;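 also: compounds exposed to preformed 24 h biofilms for 48 h; 0% = untreated biofilm control and 100% = clotrimazole plus chlorhexidine kill blank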
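Probe or stimulus – Clotrimazole 50 µg/mL co-treatment · System – C. albicans biofilms · Schedule – 24 h biofilm formation, then 48 h compound exposure, 37 °C · Evaluation – percent inhibition of biofilm viability · Technique – 2-h Alamar Blue fluorescence, 535/590 nm excitation/emission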
Mcl-1 Bim block: disrupts Bim peptide binding to human Mcl-1. Q07820. Bead-based flow cytometry, Bim peptide-Mcl-1 binding. inhibition, % at 10 µM. actives 0.1% (n = 190,000). AID 1009; in the data active = inhibition above about 40%;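 also: 0% = no compound tracer wells and 100% = peptide blocker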
Mcl1-Noxa inh: disrupts binding of human Mcl-1 to Noxa peptide | actives 1.5% (n = 220,000) | AID 1022 | TR-FRET Mcl-1/Noxa peptide binding, 2 h | inhibition, % at 21.7 µM | Q07820;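 active = compounds that cut the protein-peptide binding signal by more than 50% relative to plate controls in a single-dose test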;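 also: His-tagged Mcl-1 with rhodamine Noxa BH3 peptide and terbium anti-His antibody; 0% = Mcl-1 plus Noxa peptide wells and 100% = peptide-only wells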
Mcl1-Bid inh: disrupts binding of human Mcl-1 to Bid peptide; Q07820; inhibition, % at 21.7 µM; actives 0.97% (n = 220,000); TR-FRET Mcl-1/Bid-Dy647 peptide binding, 1536-well;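 active = compounds that cut the binding signal by more than half at the single screening dose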;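 also: His-tagged Mcl-1 with europium anti-His antibody binding Bid BH3 peptide; 0% = Mcl-1 plus peptide wells and 100% = peptide-only wells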
Hck Nef HTS: blocks Nef-activated human Hck kinase; Recombinant Hck-YEEI plus Nef, Z-Lyte FRET kinase assay; actives 0.68% (n = 220,000); inhibition, % at 20 µM; P08631; AID 463187;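 active = Hck-Nef kinase inhibition above about 50%, limit read from the data; inactive = inhibition below that limit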;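 also: 0% = DMSO with Hck plus Nef and 100% = Hck alone without Nef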
Target sequence (P08631 whole entry, looked up): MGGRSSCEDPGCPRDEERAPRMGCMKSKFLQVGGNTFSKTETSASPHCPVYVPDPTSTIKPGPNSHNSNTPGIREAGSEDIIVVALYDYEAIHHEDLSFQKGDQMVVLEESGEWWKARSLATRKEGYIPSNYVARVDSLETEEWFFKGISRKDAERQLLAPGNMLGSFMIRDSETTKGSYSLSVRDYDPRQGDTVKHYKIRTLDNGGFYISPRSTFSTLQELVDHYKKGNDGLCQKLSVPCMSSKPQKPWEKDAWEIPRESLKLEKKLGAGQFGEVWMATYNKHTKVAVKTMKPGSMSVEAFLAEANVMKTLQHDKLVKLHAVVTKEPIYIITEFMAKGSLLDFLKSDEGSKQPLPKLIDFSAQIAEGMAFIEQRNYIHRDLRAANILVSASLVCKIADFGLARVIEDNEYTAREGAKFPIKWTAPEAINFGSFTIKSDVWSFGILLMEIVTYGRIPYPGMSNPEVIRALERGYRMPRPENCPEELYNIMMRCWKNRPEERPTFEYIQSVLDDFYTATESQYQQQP
14-3-3 Bad inh: disrupts binding of bovine 14-3-3 zeta to phospho-Bad peptide. P63103. TR-FRET 14-3-3zeta/Dy647-pBad peptide displacement, 1 h. inhibition, % at 21.7 µM. actives 0.71% (n = 220,000). AID 781;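 active = inhibition above about 70%, limit read from the data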;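 also: 0% = full 14-3-3 plus peptide FRET controls and 100% = background without 14-3-3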
Numbers without * were called inactive; x = no result shown; [ ] = remark or other dose. Hits are enriched below; roughly 3.2% of the tested compounds scored in any of these assays.

SMILES	Biofilm kill mix	Mcl-1 Bim block	Mcl1-Noxa inh	Mcl1-Bid inh	Hck Nef HTS	14-3-3 Bad inh
CCOC(=O)c1ccc(NC(=O)c2ccccc2)cc1	x	0	13	12	8	-11
Cc1csc(NC(=O)c2ccncc2)n1	14	x	64*	8	21	43
CCn1c(O)c(/C=N/N=C/c2ccccc2)c2ccc(C3=NNC(=O)CC3)cc21	x	-1	-2	-59	0	2
O=C(CNC(=O)c1cccc(OC(F)F)c1)OCn1nnc2ccccc2c1=O	7	-2	-12	-27	1	1
COc1ccc(C(=O)N2c3ccccc3CC2C)cc1OC (stereo not drawn)	x	-3	74*	1	2	-7
Brc1cnc2nc(SC/C=C/c3ccccc3)[nH]c2c1	29	x	6	-7	5	8
O=C1N=c2ccccc2=C1c1sc(=S)n(NC(=O)c2cccc(O)c2)c1O	27	-5	21	-18	22	-25
CCOC(=O)c1ccc(Nc2ncccc2[N+](=O)[O-])cc1	7	-1	-8	-21	14	-10
CS(=O)(=O)N1CCN(c2ccc([N+](=O)[O-])c(SCc3ccco3)c2)CC1	13	-1	12	-11	1	-16
CC(C)(C)c1ccc(-c2nnc(SCC(=O)Nc3sc4c(c3C#N)CCCC4)o2)cc1	6	-5	-10	-23	6	-11
O=C(/C=C/N1CCOCC1)c1cc2ccccc2o1	x	2	6	75*	2	-24
O=C(Nc1ccc2c(c1)OCCO2)NC1(C(F)(F)F)Oc2ccccc2O1	x	-1	25	69*	1	33
N#Cc1nc(COc2ccc(F)cc2)oc1N1CCN(Cc2ccccc2)CC1	x	1	3	77*	1	-3
COc1cc(OC)c2c(c1O)OC(c1ccccc1)CC2=O (stereo not drawn)	25	-3	54*	-6	14	12
CCCCc1ccc(NC(=S)N2CCN(c3ncccn3)CC2)cc1	15	3	6	-36	21	-4
CN(C(=O)c1ccc(Cl)cc1)C1=CCCCC1CCC#N (stereo not drawn)	x	0	2	65*	3	-3
Cc1nn(CC(=O)Nc2ccc3c(c2)nc2n3CCN(C3CCCCC3)C2)c(=O)c2ccccc12	15	2	70*	-7	42	51
C[C@H](N)C(=O)OCc1ccc([N+](=O)[O-])cc1	16	x	10	-8	2	3
COc1ccc(N=Cc2c(O)n(-c3ccc(OC)cc3)c(=O)c3ccccc23)cc1	14	-2	46	49	32	75*
Cc1ccnc2nc(C(=O)OCC(=O)Nc3ccccc3C(C)(C)C)nn12	8	-5	10	-15	23	-13
O=C(CC1C(=O)NCCN1C/C=C/c1ccccc1)NCCCC1CCCC1 (stereo not drawn)	26	10	12	-8	25	-4
Cc1cccc(N2CCN(C(=O)Cc3ccc(Br)cc3)CC2)c1C	x	-5	42	61*	8	-3
NS(=O)(=O)c1cc2c(cc1Cl)NC(Cc1ccccc1)NS2(=O)=O (stereo not drawn)	5	x	-6	97*	-4	-3
Cc1cccc(C2c3[nH]c4ccccc4c3CCN2C(=O)c2cc(CC(C)C)nc(C)n2)n1 (stereo not drawn)	10	0	11	-39	1	-8
Cc1nc(C)c(C(=O)NCCC(c2ccccc2)c2ccccc2)o1	20	-6	14	-22	4	92*
SMILES	Biofilm kill mix	Mcl-1 Bim block	Mcl1-Noxa inh	Mcl1-Bid inh	Hck Nef HTS	14-3-3 Bad inh
CCC(=O)N1CCCc2cc(S(=O)(=O)N3CCN(c4ccccc4F)CC3)ccc21	x	1	65*	6	5	-10
COc1cc(C(c2nnnn2C2CCCC2)N2CCc3ccccc3C2)ccc1O (stereo not drawn)	x	0	77*	9	1	61
OCCN(Cc1ccccc1)Cc1ccc(Cl)cc1Cl	x	0	7	38	2	87*
O=C(NCc1cn(-c2ccccc2)nc1-c1ccccc1)c1cc([N+](=O)[O-])cc([N+](=O)[O-])c1	x	-4	-2	-15	0	96*
Cc1ccc(-c2csc(=S)n2CC(=O)OCC(=O)NCc2ccc(F)cc2)cc1	x	-1	17	-19	6	-7
COc1ccc(OC)c(NC(=S)N(CCc2c(C)[nH]c3ccc(C)cc23)Cc2cccs2)c1	13	0	13	85*	-7	-9
CCc1ccc2nc(NC(=O)Cn3cnc4ccccc4c3=O)sc2c1	23	-1	18	-6	55*	0
CN1C(=O)C(CC(=O)O)S/C1=N\N=C\c1ccc(O)cc1O (stereo not drawn)	23	x	7	-25	4	-3
CC(C)(C)NC(=O)c1sccc1C(=O)O	x	0	54*	90*	4	77*
COc1ccc2nc(C)cc(SCC(=O)NNC(=O)COc3cccc4ccccc34)c2c1	20	-1	1	52*	3	57
CC1CCCC(NC(=O)C2CCC(CNc3c(N4CCCCC4)c(=O)c3=O)CC2)C1C (stereo not drawn)	12	x	-2	-29	31	90*
NS(=O)(=O)c1ccc(NNC(=O)c2ccc(F)cc2F)cc1	16	x	2	5	21	0
COc1cc(C(=O)NC(=S)Nc2nccs2)cc(OC)c1OC	6	0	3	-59	-1	-3
CC(C(=O)NC1CCCC1)N(Cc1ccco1)C(=O)c1snc(C(=O)NC2CCCC2)c1N (stereo not drawn)	x	-3	90*	37	3	-6
Cc1cc(C)n(-c2ccc(C(=O)OCC(=O)c3c(N)n(C)c(=O)n(C)c3=O)cc2)n1	x	-4	5	-33	2	2
O=C(N/N=C/c1ccccn1)c1cccc(S(=O)(=O)N2CCCC2)c1	17	x	-59	-42	15	-8
Cc1cc(=O)oc2cc(OCC(=O)N3CC(C)OC(C)C3)ccc12 (stereo not drawn)	x	-1	-5	8	-5	6
Nc1cccc(Nc2ccccc2)c1	17	2	3	-85	32	-15
Cc1c(-c2cc(C(=O)O)on2)cnn1C	9	-3	16	4	29	0
N/C(=N\OC(=O)CCC1CCCC1)c1ccncc1	7	95*	16	10	-22	5
Nc1[nH]nc2ncc3cc4ccccc4nc3c12	14	11	23	-21	67*	-8
CCOCCCNCc1ccc(OCCC(C)C)c(OC)c1	15	-1	5	14	6	62
COc1ccc(NC(=O)c2ccccc2NC(=O)COc2ccccc2)cc1	x	4	-70	53*	8	37
